“And” between values parts separate entries of the source, which are not always exact repeats. Identical values can stand only once.
biological target: T1, GVIA iPLA2 (Homo sapiens, UniProt O60733); assay: In vitro GVIA iPLA2 inhibition, mixed micellar modified Dole assay; type: biochemical; details: mole fraction of inhibitor in total substrate interface required to inhibit the enzyme by 50%; mixed micelles
T1 sequence (O60733 1-806): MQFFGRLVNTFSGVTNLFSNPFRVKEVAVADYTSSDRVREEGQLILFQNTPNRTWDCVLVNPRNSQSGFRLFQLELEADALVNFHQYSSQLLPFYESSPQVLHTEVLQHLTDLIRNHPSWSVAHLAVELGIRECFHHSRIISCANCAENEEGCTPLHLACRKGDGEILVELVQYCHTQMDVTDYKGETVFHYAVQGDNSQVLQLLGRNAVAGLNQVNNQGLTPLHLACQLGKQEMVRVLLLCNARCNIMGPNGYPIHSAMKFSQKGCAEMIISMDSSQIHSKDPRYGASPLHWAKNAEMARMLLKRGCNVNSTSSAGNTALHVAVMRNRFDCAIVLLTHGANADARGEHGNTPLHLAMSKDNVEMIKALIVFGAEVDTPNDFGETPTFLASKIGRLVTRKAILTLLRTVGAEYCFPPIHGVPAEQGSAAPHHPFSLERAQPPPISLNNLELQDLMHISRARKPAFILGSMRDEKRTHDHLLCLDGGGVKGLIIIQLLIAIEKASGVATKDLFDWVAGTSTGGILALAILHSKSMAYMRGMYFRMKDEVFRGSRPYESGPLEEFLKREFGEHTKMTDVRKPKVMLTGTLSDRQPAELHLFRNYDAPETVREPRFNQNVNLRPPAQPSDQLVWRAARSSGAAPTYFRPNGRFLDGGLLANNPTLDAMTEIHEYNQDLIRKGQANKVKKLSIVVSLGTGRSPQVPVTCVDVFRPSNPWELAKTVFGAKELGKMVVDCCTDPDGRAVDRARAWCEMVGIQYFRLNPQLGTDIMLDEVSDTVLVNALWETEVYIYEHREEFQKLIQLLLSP
Method in brief: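 Human GVIA iPLA2 on Triton X-100 mixed micelles, either 400 μM Triton X-100/99 μM DPPC/1.5 μM 14C-DPPC in 200 mM HEPES pH 7.0, 1 mM ATP, 2 mM DTT, 0.1 mg/ml BSA, or 400 μM Triton/98.3 μM PAPC/1.7 μM 14C-PAPC in 100 mM HEPES pH 7.5, 2 mM ATP, 4 mM DTT. XI(50) obtained when screening inhibition exceeded 90%: 7 points (typically 0.005–0.091 mole fraction), linear or one-site hyperbola (BMAX = 100) fit.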

Question: For `CCCCCCCCCCCCCCC(=O)C(=O)N[C@@H](CCCC)C(=O)NCC(=O)OC` [Compound 4a, (S)-Methyl 2-(2-(2-oxohexadecanamido)hexanamido)acetate], which “GVIA iPLA2 XI(50)” value is on record?
Answer: 0.045 ± 0.018 mole fraction

Question: With `CCCCCCCCCCCCCCC(=O)C(=O)N[C@@H](CCCC)C(=O)NCC(=O)OCC` [Compound 4c, (S)-Ethyl 2-(2-(2-oxohexadecanamido)hexanamido)acetate] as the molecule, how does the “GVIA iPLA2 XI(50)” value read?
Answer: 0.020 mole fraction and 0.020 ± 0.002 mole fraction

Question: With `CCCCCCCCCCCCCCC(=O)C(=O)N[C@@H](CCCC)C(=O)NCC(=O)OC(C)(C)C` [Compound 8a, (S)-tert-Butyl 2-(2-(2-oxohexadecanamido)hexanamido)acetate] as the molecule, how does the “GVIA iPLA2 XI(50)” value read?
Answer: 0.011 mole fraction and 0.011 ± 0.001 mole fraction

Question: Which “GVIA iPLA2 XI(50)” value does the source give for `CCCCCCCCCCCCCCC(=O)C(=O)N[C@H](C(=O)NCC(=O)OC(C)(C)C)C(C)C` [Compound 8b, (S)-tert-Butyl 2-(3-methyl-2-(2-oxohexadecanamido)butanamido)acetate] here?
Answer: 0.044 ± 0.025 mole fraction

Question: For `CCCCCCCCCCCCCCC(=O)C(=O)N[C@@H](CCCC)COCC(=O)OCC` [Compound 13, (S)-Ethyl 2-(2-(2-oxohexadecanamido)hexyloxy)acetate], which “GVIA iPLA2 XI(50)” value is on record?
Answer: 0.017 mole fraction and 0.017 ± 0.002 mole fraction

Reference: article PMC2695835 (Bioorganic & medicinal chemistry, 2009)
